Results: ChEMBL document CHEMBL3351795, “Discovery of Cathepsin S Inhibitor LY3000328 for the Treatment of Abdominal Aortic Aneurysm” (ACS Med Chem Lett, 2014)
In brackets after ≈: the same amount, converted by molar mass. Activity calls are given as the source filed them. No cut-off for these calls is given here.

Legend:
[1] = biological target: Procathepsin L (Homo sapiens, UniProt P07711); assay: Inhibition of human cathepsin L using benzyloxycarbonyl-L-Leucyl-L-Arginine 4-Methyl-coumaryl-7-amide substrate by FRET assay
[2] = biological target: Cathepsin S (Homo sapiens, UniProt P25774); assay: Inhibition of human cathepsin S using benzyloxycarbonyl-L-Leucyl-L-Arginine 4-Methyl-coumaryl-7-amide substrate by FRET assay
[3] = organism: Rattus norvegicus; assay: Inhibition of rat cathepsin S G137C mutant using benzyloxycarbonyl-L-Leucyl-L-Arginine 4-Methyl-coumaryl-7-amide substrate by FRET assay
[4] = biological target: Cathepsin S (Mus musculus, UniProt O70370); assay: Inhibition of mouse cathepsin S using benzyloxycarbonyl-L-Leucyl-L-Arginine 4-Methyl-coumaryl-7-amide substrate by FRET assay
[5] = Drug metabolism in human liver microsomes after 30 mins at 4 uM; type: ADME; conditions: read-out: Drug metabolism
[6] = biological target: CYP2C9 (Homo sapiens, UniProt P11712); assay: Inhibition of CYP2C9 (unknown origin) using diclofenac substrate at 10 uM; type: ADME; conditions: probe diclofenac
[7] = Oral bioavailability in Beagle dog at 3 mg/kg; type: ADME, organism-based, Canis lupus familiaris; conditions: in vivo
[8] = biological target: CYP2D6 (Homo sapiens, UniProt P10635); assay: Inhibition of CYP2D6 (unknown origin) using bufuralol substrate at 10 uM; type: ADME; conditions: probe bufuralol
[9] = Volume of distribution in Beagle dog at 1 mg/kg, iv or 3 mg/kg, po; type: ADME, organism-based, Canis lupus familiaris; conditions: in vivo
[10] = Lipophilicity, log D of the compound at pH 4.0; type: physicochemical; conditions: buffer
[11] = Solubility in simulated gastric fluid; type: ADME
[12] = Drug metabolism in rat liver microsomes after 30 mins at 4 uM; type: ADME; conditions: read-out: Drug metabolism
[13] = tested on: MDCK; assay: Permeability from apical to basolateral side in MDCK cells at 2.5 uM incubated for 1 hr; type: ADME, cell-based, Canis lupus familiaris; conditions: dog
[14] = tested on: Mus musculus; assay: Inhibition of CaCl2-induced abdominal aortic aneurysm in 129SvEv mouse assessed as reduction in aortic diameter at 1 to 30 mg/kg dosed through oral gavage BID for 4 weeks with first dose given one day prior to surgery; type: functional, organism-based; conditions: Abdomen
[15] = Lipophilicity, log P of the compound; type: physicochemical; conditions: octanol/water
[16] = Dissociation constant, basic pKa of the compound; type: physicochemical
[17] = Clearance in Beagle dog at 1 mg/kg, iv or 3 mg/kg, po; type: ADME, organism-based, Canis lupus familiaris; conditions: in vivo
[18] = Drug metabolism in mouse liver microsomes after 30 mins at 4 uM; type: ADME; conditions: read-out: Drug metabolism
[19] = biological target: CYP3A4 (Homo sapiens, UniProt P08684); assay: Inhibition of CYP3A4 (unknown origin) using midazolam substrate at 10 uM; type: ADME; conditions: probe midazolam
[20] = Drug metabolism in dog liver microsomes after 30 mins at 4 uM; type: ADME, Canis lupus familiaris; conditions: read-out: Drug metabolism
[21] = AUC (0 to 24 hrs) in 129SvEv mouse model of CaCl2-induced abdominal aortic aneurysm at 3 mg/kg dosed through oral gavage BID for 4 weeks with first dose given one day prior to surgery; type: ADME, organism-based, Abdomen; design: time < 24 hr, dose 3 mg/kg, route oral; conditions: in vivo
[22] = AUC (0 to 24 hrs) in 129SvEv mouse model of CaCl2-induced abdominal aortic aneurysm at 30 mg/kg dosed through oral gavage BID for 4 weeks with first dose given one day prior to surgery; type: ADME, organism-based, Abdomen; design: time < 24 hr, dose 30 mg/kg, route oral; conditions: in vivo
[23] = tested on: Mus musculus; assay: Inhibition of CaCl2-induced abdominal aortic aneurysm in 129SvEv mouse assessed as reduction in aortic diameter at 30 mg/kg dosed through oral gavage BID for 4 weeks with first dose given one day prior to surgery; type: functional; conditions: Abdomen
[24] = tested on: Plasma; assay: Stability in rat plasma assessed as loss of parent compound after 30 mins; type: ADME, cell-free; conditions: 0.5 h
Method in brief: (§1)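 Compound incubated in human or rat plasma for up to 30 min; loss of parent compound tested for statistical significance.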

[25] = AUC (0 to 24 hrs) in 129SvEv mouse model of CaCl2-induced abdominal aortic aneurysm at 1 mg/kg dosed through oral gavage BID for 4 weeks with first dose given one day prior to surgery; type: ADME, organism-based, Abdomen; design: time < 24 hr, dose 1 mg/kg, route oral; conditions: in vivo
[26] = tested on: Mus musculus; assay: Inhibition of CaCl2-induced abdominal aortic aneurysm in 129SvEv mouse assessed as reduction in aortic diameter at 3 mg/kg dosed through oral gavage BID for 4 weeks with first dose given one day prior to surgery; type: functional; conditions: Abdomen
[27] = tested on: Mus musculus; assay: Inhibition of CaCl2-induced abdominal aortic aneurysm in 129SvEv mouse assessed as reduction in aortic diameter at 1 mg/kg dosed through oral gavage BID for 4 weeks with first dose given one day prior to surgery; type: functional; conditions: Abdomen
[28] = biological target: hERG (Homo sapiens, UniProt Q12809); assay: Displacement of [3H]astemizole form human ERG expressed in HEK293 cell membranes at 100 uM; conditions: HEK293 cell membranes that express human ERG, probe [3H]astemizole
[29] = tested on: Mus musculus; assay: Inhibition of CaCl2-induced abdominal aortic aneurysm in 129SvEv mouse assessed as reduction in aortic diameter at 10 mg/kg dosed through oral gavage BID for 4 weeks with first dose given one day prior to surgery; type: functional; conditions: Abdomen
[30] = AUC (0 to 24 hrs) in 129SvEv mouse model of CaCl2-induced abdominal aortic aneurysm at 10 mg/kg dosed through oral gavage BID for 4 weeks with first dose given one day prior to surgery; type: ADME, organism-based, Abdomen; design: time < 24 hr, dose 10 mg/kg, route oral; conditions: in vivo
[31] = tested on: Plasma; assay: Stability in human plasma assessed as loss of parent compound after 30 mins; type: ADME, cell-free; conditions: 0.5 h; method in brief: as §1

Chain of Cathepsin S (Mus musculus, UniProt O70370) (O70370 whole entry): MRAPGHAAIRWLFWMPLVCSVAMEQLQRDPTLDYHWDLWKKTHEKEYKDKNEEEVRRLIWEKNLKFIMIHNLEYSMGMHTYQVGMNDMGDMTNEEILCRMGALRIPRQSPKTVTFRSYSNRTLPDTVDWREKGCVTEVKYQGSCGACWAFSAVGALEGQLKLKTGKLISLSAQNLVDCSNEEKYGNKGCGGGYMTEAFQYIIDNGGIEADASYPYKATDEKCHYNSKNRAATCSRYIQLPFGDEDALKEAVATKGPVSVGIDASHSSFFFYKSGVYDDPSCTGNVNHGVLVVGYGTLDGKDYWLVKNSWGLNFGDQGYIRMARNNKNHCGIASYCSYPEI
Chain of Cathepsin S (Homo sapiens, UniProt P25774) (P25774 whole entry): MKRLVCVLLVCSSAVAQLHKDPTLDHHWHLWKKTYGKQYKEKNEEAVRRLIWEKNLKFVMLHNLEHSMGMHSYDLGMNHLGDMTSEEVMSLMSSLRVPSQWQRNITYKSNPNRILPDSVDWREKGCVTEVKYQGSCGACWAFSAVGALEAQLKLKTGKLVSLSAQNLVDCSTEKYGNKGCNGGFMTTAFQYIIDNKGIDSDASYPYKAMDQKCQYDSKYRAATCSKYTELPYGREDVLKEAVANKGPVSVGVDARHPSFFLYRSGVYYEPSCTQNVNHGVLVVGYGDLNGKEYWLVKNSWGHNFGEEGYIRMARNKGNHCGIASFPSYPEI
Chain of CYP2D6 (P10635 whole entry): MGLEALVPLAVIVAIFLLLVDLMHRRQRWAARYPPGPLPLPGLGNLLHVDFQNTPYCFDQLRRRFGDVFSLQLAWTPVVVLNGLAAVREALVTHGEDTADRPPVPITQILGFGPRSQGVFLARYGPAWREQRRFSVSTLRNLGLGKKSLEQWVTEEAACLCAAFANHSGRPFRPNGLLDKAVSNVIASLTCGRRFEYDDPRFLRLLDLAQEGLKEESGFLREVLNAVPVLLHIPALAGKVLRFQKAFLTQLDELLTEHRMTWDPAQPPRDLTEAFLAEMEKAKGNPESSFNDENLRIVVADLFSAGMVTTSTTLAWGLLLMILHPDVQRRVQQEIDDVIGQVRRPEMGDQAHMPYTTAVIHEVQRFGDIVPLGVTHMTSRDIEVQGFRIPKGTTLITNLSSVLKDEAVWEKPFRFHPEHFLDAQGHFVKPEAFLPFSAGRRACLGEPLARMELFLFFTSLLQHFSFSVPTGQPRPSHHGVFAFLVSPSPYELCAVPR
Chain of CYP2C9 (P11712 whole entry): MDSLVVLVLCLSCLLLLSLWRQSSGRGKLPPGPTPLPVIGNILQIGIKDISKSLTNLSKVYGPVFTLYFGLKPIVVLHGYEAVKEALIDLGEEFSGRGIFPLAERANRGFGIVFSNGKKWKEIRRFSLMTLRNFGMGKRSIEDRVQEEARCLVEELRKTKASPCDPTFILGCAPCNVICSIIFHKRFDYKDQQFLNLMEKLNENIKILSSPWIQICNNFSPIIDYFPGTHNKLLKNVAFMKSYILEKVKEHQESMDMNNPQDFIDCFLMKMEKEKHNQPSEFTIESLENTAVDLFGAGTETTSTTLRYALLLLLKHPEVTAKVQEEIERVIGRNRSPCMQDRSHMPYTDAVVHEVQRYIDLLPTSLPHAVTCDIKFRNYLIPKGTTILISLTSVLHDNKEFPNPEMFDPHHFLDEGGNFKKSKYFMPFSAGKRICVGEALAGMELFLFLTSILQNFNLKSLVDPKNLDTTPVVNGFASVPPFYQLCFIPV
Chain of CYP3A4 (P08684 whole entry): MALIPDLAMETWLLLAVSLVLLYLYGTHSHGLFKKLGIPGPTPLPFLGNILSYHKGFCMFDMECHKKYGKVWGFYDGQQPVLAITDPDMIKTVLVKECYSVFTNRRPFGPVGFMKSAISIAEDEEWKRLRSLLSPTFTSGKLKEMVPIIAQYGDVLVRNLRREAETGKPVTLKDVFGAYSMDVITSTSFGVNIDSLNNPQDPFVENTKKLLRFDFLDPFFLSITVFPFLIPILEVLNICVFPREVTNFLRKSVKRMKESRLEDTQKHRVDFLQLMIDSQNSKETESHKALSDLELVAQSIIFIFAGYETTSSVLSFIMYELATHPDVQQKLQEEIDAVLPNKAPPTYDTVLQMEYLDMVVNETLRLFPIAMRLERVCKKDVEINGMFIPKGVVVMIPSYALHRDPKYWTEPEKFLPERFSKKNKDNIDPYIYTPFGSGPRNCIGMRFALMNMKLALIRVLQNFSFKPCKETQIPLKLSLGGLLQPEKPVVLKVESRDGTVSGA
Chain of hERG (Q12809 whole entry): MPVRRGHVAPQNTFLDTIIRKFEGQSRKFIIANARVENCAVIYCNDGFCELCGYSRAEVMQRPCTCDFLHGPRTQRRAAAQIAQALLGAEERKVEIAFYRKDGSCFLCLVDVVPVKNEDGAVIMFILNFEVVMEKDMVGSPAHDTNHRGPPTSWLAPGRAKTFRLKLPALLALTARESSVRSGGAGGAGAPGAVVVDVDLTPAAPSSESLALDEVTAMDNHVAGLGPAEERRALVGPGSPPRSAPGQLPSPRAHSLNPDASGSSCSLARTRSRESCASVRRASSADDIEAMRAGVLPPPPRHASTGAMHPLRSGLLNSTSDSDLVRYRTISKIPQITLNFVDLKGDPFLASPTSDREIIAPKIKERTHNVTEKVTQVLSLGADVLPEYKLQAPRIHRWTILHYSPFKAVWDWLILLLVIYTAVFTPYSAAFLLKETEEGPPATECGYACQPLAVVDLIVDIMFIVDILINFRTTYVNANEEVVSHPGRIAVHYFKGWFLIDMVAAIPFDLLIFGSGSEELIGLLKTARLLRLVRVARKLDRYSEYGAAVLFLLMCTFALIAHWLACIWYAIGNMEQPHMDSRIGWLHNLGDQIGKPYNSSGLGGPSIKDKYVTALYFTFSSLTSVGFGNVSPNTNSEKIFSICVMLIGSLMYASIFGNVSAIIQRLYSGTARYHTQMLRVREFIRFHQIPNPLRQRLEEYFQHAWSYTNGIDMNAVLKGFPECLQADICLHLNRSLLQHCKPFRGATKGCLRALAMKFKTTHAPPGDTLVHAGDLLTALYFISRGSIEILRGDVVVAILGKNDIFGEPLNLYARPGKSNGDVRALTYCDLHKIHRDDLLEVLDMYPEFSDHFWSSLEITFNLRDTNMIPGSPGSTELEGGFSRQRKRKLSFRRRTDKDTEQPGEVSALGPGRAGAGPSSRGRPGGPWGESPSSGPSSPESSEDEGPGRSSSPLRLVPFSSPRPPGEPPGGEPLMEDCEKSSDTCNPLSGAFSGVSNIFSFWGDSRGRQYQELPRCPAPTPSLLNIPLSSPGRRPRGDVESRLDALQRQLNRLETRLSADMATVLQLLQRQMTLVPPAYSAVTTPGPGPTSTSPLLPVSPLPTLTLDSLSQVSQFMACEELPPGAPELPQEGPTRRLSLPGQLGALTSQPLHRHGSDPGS
Chain of Procathepsin L (P07711 whole entry): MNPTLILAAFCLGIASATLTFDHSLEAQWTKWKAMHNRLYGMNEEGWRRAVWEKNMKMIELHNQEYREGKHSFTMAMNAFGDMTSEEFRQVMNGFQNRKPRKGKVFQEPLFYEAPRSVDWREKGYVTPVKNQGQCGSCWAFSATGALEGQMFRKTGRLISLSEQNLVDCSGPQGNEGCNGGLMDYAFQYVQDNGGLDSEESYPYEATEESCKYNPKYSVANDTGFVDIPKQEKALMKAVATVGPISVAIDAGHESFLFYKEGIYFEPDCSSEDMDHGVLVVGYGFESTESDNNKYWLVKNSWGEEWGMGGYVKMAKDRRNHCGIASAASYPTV

SMILES | IC50 [2] | inhibition [3] | IC50 [4] | metabolised at 0.5 h, 4 µM [5] | inhibition at 10 µM [6] | bioavailability [7] | inhibition at 10 µM [8] | Vd [9] | logD [10] | solubility [11] | metabolised at 0.5 h, 4 µM [12] | permeability [13] | inhibition [14] | logP [15] | pKa [16] | clearance [17] | metabolised at 0.5 h, 4 µM [18] | inhibition at 10 µM [19] | metabolised at 0.5 h, 4 µM [20] | also measured
O=C(N[C@@H]1CCCc2ccc(/N=C/N3CCCCCC3)cc21)c1ccc(Br)cc1 | 1170 nM | inactive | 1570 nM |  |  |  |  |  |  |  |  |  |  |  |  |  |  |  |  | IC50 [1]: > 100 µM
CNC(=O)O[C@H]1CCc2ccc(N3CCN(C4COC4)CC3)cc2[C@@H]1NC(=O)c1ccc(F)cc1 | 12.4 nM | inactive | 3.91 nM | < 20% | < 15% | > 75% | < 15% | < 1 L/kg | 1.2 | 1130 µg/mL (≈ 2340 µM) | < 20% | > 4% | Dose-dependent effect | 2.24 | 5 | < 4 mL/min/kg | < 20% | < 15% | < 20% | 
CN1CCN(C(=O)Nc2ccc3c(c2)C(NC(=O)c2ccccc2)CCC3)CC1 (centres undefined) | 1290 nM | inactive | 2780 nM |  |  |  |  |  |  |  |  |  |  |  |  |  |  |  |  | 
CN1CCN(c2ccc3c(c2)C(NC(=O)c2ccccc2)CCC3)CC1 (centres undefined) | 4000 nM | inactive | 3930 nM |  |  |  |  |  |  |  |  |  |  |  |  |  |  |  |  | 
CNC(=O)O[C@H]1COc2ccc(N3CCN(C4COC4)CC3)cc2[C@@H]1NC(=O)c1ccc(F)cc1 | 7.7 nM | inactive | 1.67 nM | < 20% | < 15% | > 75% | < 15% | < 1 L/kg | 1 | 1440 µg/mL (≈ 2970 µM) | < 20% | > 4% | Dose-dependent effect | 2.24 | 5.11 | < 4 mL/min/kg | < 20% | < 15% | < 20% | AUC(0-t) at 24 h [21]: 2330 ng·h/mL; AUC(0-t) at 24 h [22]: 35400 ng·h/mL; inhibition in vivo at 30 mg/kg [23]: 87%; Stability [24]: Stable; AUC(0-t) at 24 h [25]: 756 ng·h/mL; inhibition in vivo at 3 mg/kg [26]: 83%; inhibition in vivo at 1 mg/kg [27]: 58%; inhibition at 100 µM [28]: 6%; inhibition in vivo at 10 mg/kg [29]: 87%; AUC(0-t) at 24 h [30]: 5880 ng·h/mL; Stability [31]: Stable
